Tests used:
Homo sapiens = organism: Homo sapiens; test: Selectivity ratio of Ki for human D2L receptor to Ki for human D3 receptor
D(3) dopamine receptor [1] = biological target: T1, D(3) dopamine receptor (Homo sapiens, UniProt P35462); test: Displacement of [125I]IABN from human D3 receptor expressed in HEK293 cells after 60 mins by gamma counting analysis; assay type: cell-based
In short: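 Competitor spanned 5 orders of magnitude. Nonspecific binding defined with 15 µM (+)-butaclamol. Filtration with cold wash, then gamma counting. Single-site IC50 converted to Ki by Cheng-Prusoff. Mean of ≥3 independent experiments.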

D(2) dopamine receptor = D(2) dopamine receptor (Homo sapiens, UniProt P14416); test: Displacement of [125I]IABN from human D2L receptor expressed in HEK293 cells after 60 mins by gamma counting analysis; assay type: cell-based
In short: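 Competitor spanned 5 orders of magnitude. Filtration with cold wash, then gamma counting. Single-site IC50 converted to Ki by Cheng-Prusoff. Mean of ≥3 independent experiments.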

D(3) dopamine receptor [2] = biological target: T1, D(3) dopamine receptor; test: Partial agonist activity at human D3 receptor expressed in HEK293T cells coexpressing GalphaoA-91-Rluc8 and mVenus-Gbeta1gamma2 after 2 mins by bioluminescence resonance energy transfer assay relative to dopamine; assay type: functional, cell-based; settings: HEK-293T
In short: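 Human D3R transiently co-transfected (PEI) into HEK-293T cells with GαoA-RLuc8 and split-mVenus Gβ1/Gγ2; assayed ~48 h post-transfection. Cells in PBS/0.1% glucose at room temperature (40 µg protein/well), coelenterazine h 5 µM for 8 min, ligand for 2 min; BRET1 ratio 510–540/485 nm.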

Sequence of D(2) dopamine receptor (P14416 whole entry): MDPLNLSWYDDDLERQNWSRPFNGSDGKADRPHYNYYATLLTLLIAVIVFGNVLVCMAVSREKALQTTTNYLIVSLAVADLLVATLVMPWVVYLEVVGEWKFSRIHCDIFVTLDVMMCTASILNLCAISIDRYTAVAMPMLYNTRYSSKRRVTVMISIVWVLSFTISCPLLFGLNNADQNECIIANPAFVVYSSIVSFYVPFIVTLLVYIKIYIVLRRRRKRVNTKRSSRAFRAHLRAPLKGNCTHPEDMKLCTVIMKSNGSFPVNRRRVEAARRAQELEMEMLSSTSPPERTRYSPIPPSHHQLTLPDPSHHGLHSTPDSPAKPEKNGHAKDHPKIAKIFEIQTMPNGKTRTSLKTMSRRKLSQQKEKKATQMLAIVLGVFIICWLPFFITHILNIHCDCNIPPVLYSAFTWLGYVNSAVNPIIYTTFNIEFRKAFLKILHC
T1 sequence (P35462 whole entry): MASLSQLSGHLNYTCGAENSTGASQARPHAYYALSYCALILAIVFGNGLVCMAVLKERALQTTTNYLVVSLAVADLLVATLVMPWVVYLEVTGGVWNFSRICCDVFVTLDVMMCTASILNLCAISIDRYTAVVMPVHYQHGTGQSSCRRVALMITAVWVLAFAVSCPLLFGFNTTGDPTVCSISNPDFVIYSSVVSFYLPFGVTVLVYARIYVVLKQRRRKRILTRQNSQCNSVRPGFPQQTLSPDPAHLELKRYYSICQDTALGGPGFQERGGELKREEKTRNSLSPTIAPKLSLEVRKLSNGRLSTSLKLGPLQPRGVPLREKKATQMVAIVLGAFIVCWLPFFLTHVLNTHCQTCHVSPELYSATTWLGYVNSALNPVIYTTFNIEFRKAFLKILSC

SMILES | Ratio Ki (Homo sapiens) | Ki (D(3) dopamine receptor [1]) [nM] | Ki (D(2) dopamine receptor) [nM] | Emax (D(3) dopamine receptor [2]) [%]
CCCN1CCN(c2cccc(Cl)c2Cl)CC1 | 0.82 | 6.3 | 5.2 | –
COc1ccccc1N1CCN(CCCCNC(=O)c2cc3ccccc3[nH]2)CC1 | – | – | – | 8.38
CCCCNC(=O)c1cc2ccccc2[nH]1 | – | 21500 | – | –
CCCCN1CCN(c2cccc(Cl)c2Cl)CC1 | 1.79 | 1.9 | 3.4 | –
COc1ccccc1N1CCNCC1 | 0.3 | 2260 | 680 | –
CCC(=O)NCCCCN1CCN(c2ccccc2OC)CC1 | 2.18 | 38.6 | 84 | –
OCCN1CCN(c2cccc(Cl)c2Cl)CC1 | 1.75 | 36.3 | 63.7 | –
CN1CCN(c2cccc(Cl)c2Cl)CC1 | 0.84 | 54.6 | 45.9 | –
COc1ccccc1N1CCN(C)CC1 | 0.45 | 590 | 265 | –
CCC(=O)NCCCCN1CCN(c2cccc(Cl)c2Cl)CC1 | 3.25 | 4.8 | 15.6 | –
CCCCN1CCN(c2ccccc2OC)CC1 | 0.86 | 23.9 | 20.6 | –
O=C(NCCCCN1CCN(c2cccc(Cl)c2Cl)CC1)c1cc2ccccc2[nH]1 | – | 1.4 | – | 16
O=C(NCC[C@@H](O)CN1CCN(c2cccc(Cl)c2Cl)CC1)c1cc2ccccc2[nH]1 | – | – | – | 20.6
Clc1cccc(N2CCNCC2)c1Cl | 0.69 | 197 | 137 | –

From ChEMBL document CHEMBL2163237, “Molecular determinants of selectivity and efficacy at the dopamine D3 receptor” (J Med Chem, 2012)
